Test results taken from ChEMBL document CHEMBL1128707, “Novel thiazole based heterocycles as inhibitors of LFA-1/ICAM-1 mediated cell adhesion” (J Med Chem, 1995).

Assays:
[1] = target: Intercellular adhesion molecule (ICAM-1), Integrin alpha-L/beta-2 (Homo sapiens) (UniProt P20701+P05362+P05107); assay: Inhibition of HL-60 cell adhesion mediated by interaction of LFA-1 and ICAM-1; type: functional, cell-based; set-up: concentration or dose not given beside the values; conditions: concentration not given here
In short: (§1)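 HL60 cells (LFA-1 positive, Mac-1 negative by FACS) were fluorochrome-labeled and added to immunoaffinity-purified recombinant soluble ICAM-1 immobilized on plastic. Incubation was 40 min at 37 °C, and nonadherent cells were washed off. Adherence was read on a fluorescence concentration analyzer. Values are IC50 (μM) or % inhibition at 10 μM, each from one assay run in five replicates.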

HL-60 [2] = assay: The concentration of compound required to inhibit 50% interaction (IC50 ) was measured on LFA-1/ICAM-1 mediated cells using cell/cell adherence assay on the HL60/U937 test system; type: functional, cell-based; conditions: Homo sapiens
[3] = target: T1, Intercellular adhesion molecule (ICAM-1), Integrin alpha-L/beta-2 (Homo sapiens, UniProt P05107+P05362+P20701); assay: Inhibition of HL-60 cell adhesion to purified ICAM-1 by LFA-1; type: functional, cell-based; in short: as §1
T1 sequence (P20701 whole entry): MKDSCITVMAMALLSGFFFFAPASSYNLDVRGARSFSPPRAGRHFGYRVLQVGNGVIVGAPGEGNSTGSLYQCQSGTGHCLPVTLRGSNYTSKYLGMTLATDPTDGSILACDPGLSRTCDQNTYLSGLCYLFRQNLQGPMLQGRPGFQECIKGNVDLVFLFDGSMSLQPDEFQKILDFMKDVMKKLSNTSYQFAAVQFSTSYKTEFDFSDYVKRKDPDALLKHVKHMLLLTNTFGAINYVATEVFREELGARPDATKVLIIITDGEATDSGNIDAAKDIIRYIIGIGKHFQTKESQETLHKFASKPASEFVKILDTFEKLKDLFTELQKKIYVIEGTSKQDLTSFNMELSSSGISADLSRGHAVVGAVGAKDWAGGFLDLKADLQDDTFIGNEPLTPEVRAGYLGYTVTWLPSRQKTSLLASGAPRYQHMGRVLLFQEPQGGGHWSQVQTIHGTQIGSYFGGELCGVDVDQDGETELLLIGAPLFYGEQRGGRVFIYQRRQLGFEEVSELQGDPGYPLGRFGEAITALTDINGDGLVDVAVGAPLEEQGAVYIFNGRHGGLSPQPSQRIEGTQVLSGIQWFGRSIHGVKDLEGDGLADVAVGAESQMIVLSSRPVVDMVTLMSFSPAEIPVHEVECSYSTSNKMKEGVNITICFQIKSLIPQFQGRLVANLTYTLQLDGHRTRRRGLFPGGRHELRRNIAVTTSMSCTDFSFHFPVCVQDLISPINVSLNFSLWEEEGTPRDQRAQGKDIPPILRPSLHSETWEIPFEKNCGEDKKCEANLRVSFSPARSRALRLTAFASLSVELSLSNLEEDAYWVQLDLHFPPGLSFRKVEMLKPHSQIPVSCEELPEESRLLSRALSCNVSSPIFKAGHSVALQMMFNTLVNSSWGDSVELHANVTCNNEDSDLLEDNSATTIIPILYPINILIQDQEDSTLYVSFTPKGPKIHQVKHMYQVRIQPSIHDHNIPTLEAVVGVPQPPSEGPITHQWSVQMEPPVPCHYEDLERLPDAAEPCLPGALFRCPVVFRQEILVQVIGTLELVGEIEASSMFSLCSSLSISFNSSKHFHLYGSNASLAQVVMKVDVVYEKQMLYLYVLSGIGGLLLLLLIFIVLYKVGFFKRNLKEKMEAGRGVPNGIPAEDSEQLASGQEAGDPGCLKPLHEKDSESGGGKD
T1 sequence (P05362 whole entry): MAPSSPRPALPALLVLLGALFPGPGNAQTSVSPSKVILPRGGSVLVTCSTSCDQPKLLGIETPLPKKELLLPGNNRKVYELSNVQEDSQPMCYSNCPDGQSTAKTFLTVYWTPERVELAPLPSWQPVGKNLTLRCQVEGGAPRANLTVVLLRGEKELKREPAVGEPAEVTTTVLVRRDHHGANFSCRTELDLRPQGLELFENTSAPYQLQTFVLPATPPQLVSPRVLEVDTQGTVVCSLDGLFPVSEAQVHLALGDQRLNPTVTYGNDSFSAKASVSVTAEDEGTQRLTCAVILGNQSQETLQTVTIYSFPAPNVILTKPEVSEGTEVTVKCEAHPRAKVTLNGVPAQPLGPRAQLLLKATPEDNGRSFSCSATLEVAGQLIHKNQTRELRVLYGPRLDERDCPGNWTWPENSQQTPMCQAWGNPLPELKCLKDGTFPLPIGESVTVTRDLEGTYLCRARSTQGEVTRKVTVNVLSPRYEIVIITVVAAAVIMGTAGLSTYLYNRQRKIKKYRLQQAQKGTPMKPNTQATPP
T1 sequence (P05107 whole entry): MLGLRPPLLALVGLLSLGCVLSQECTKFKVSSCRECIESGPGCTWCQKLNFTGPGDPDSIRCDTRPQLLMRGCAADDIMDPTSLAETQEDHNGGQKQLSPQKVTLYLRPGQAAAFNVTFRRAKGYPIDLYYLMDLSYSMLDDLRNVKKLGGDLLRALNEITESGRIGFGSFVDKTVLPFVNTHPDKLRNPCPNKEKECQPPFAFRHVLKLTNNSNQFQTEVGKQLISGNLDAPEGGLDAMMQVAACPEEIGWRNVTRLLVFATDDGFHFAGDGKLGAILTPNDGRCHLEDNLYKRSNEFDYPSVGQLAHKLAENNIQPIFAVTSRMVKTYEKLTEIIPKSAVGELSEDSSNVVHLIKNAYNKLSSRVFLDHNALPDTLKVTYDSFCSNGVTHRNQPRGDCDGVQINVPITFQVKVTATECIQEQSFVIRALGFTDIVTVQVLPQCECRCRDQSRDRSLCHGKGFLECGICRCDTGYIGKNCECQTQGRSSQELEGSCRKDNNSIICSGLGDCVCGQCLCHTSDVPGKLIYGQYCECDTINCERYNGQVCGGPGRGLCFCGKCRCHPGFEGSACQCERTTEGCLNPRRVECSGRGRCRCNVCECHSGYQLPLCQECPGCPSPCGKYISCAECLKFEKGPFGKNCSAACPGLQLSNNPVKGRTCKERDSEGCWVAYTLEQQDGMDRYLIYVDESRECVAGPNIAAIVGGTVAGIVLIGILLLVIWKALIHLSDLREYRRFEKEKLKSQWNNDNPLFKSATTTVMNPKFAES

Integrin alpha-M/beta-2 = Integrin alpha-M/beta-2 (Homo sapiens, UniProt P05107+P11215); assay: Inhibition of neutrophil cell Mac-1 mediated adhesion to purified ICAM-1, no effect up to 20 […]; type: functional, cell-based
Integrin alpha-M/beta-2, sequence (P05107 23-769 limits assumed, other chains not shown): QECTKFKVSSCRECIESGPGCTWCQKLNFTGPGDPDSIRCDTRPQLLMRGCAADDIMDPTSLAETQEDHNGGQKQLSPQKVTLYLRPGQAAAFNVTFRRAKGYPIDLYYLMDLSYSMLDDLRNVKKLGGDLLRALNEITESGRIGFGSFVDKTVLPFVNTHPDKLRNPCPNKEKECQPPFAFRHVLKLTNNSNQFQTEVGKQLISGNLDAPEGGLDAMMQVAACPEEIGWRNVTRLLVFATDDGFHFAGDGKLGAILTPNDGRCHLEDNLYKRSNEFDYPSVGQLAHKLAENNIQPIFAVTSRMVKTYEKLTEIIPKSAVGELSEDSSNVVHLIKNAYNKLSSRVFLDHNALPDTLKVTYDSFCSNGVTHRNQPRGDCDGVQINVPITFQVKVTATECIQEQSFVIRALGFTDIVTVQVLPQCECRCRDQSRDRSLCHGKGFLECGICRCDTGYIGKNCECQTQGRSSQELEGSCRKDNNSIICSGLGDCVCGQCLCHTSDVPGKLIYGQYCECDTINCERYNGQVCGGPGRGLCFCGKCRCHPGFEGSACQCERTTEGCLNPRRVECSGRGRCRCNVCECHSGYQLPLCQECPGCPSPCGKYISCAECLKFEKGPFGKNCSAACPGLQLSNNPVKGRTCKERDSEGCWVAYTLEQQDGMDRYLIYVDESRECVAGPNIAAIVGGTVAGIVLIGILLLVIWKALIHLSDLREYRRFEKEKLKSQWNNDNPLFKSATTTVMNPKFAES

[4] = target: T1, Intercellular adhesion molecule (ICAM-1), Integrin alpha-L/beta-2; assay: Inhibition of LFA-1 mediated HL60 cell adhesion to ICAM-1; type: cell-based, HL-60; in short: as §1
[5] = The inhibitory activity was measured on VLA-4/VCAM-1 mediated cells using cell/cell adherence assay on the Ramos/IL-1beta HUVEC test system; no effect up to 20 pM; type: functional, cell-based; conditions: in the assay text read “20 µM” for “20 pM”
In short: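 Cell/cell adhesion used VLA-4-expressing Ramos B lymphoblastoid cells and HUVEC stimulated overnight with IL-1β to express VCAM-1. Adherence was quantified by fluorescence.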

HL-60 [6] = assay: The inhibitory activity was measured on sLex/E-selectin mediated cells using cell/cell adherence assay on the HL60/IL-1beta HUVEC test system; no effect up to 20 µM; conditions: Homo sapiens

## Cc1ccc(-c2csc(-n3ncc(C(=O)NCCCO)c3C)n2)cc1
[1]
  inhibition: 7%

## Cc1c(C(=O)NCCCO)cnn1-c1nc(-c2cccc(Cl)c2)cs1
[1]
  inhibition: 20%

## Cc1c(C(=O)NCCCCCO)cnn1-c1nc(-c2cccc(C(F)(F)F)c2)cs1
[1]
  inhibition: 0%

## CCOC(=O)CCCNC(=O)c1cnn(-c2nc(-c3cccc(C(F)(F)F)c3)cs2)c1C
[1]
  inhibition: 0%

## CCc1c(C(=O)NCCCN2CCCC2=O)cnn1-c1nc(-c2cccc(C(F)(F)F)c2)cs1
[1]
  inhibition: 10%

## COc1cc(-c2csc(-n3ncc(C(=O)NCCCO)c3C)n2)cc(OC)c1OC
[1]
  inhibition: 0%

## CCc1c(C(=O)NCCCn2ccnc2)cnn1-c1nc(-c2cccc(C(F)(F)F)c2)cs1
[1]
  inhibition: 34%

## CCCc1c(C(=O)NCCCO)cnn1-c1nc(-c2cccc(C(F)(F)F)c2)cs1
[1]
  inhibition: 26%

## Cc1c(C(=O)OCCCO)cnn1-c1nc(-c2cccc(C(F)(F)F)c2)cs1
[1]
  inhibition: 25%

## Cc1c(C(=O)NCCCCO)cnn1-c1nc(-c2cccc(C(F)(F)F)c2)cs1
[1]
  inhibition: 51%

## Cc1c(C(=O)NCCCO)cnn1-c1nc(-c2ccccc2)cs1
[1]
  inhibition: 5%

## O=C(NCCCO)c1cnn(-c2nc(-c3cccc(C(F)(F)F)c3)cs2)c1C(F)(F)F
[1]
  inhibition: 5%

## Cc1c(C(=O)NCCCO)cnn1-c1nc(-c2cccc(C(F)(F)F)c2)cs1
HL-60 [2]
  IC50: 5 µM
[3]
  IC50: 5 µM
Integrin alpha-M/beta-2
  IC50: No effect
[4]
  IC50: 5 µM
[5]
  IC50: No effect
HL-60 [6]
  IC50: No effect

## COCCCNC(=O)c1cnn(-c2nc(-c3cccc(C(F)(F)F)c3)cs2)c1C
[1]
  inhibition: 48%

## CCc1c(C(=O)NCCCO)cnn1-c1nc(-c2cccc(C(F)(F)F)c2)cs1
[3]
  IC50: 3 µM
